The source of these data is ChEMBL document CHEMBL4613307, “Sigma Receptor Ligands Carrying a Nitric Oxide Donor Nitrate Moiety: Synthesis, In Silico, and Biological Evaluation” (ACS Med Chem Lett, 2020).

Usually Ki stands for a dissociation constant, usually derived from enzyme kinetics or from competition with a known ligand. As a reminder, the IC50 is the concentration needed to halve the response being measured. What is called inhibition is the change of the read-out against control, counted positive when it falls.

Activity calls are given as the source filed them. The calls are words filed in the database; no cut-off is given here. A value given as a limit tells only on which side of the number the result lay.

In series [1] the target is Sigma non-opioid intracellular receptor 1 (Cavia porcellus, UniProt Q60492). The series can be described thus: Displacement of [3H]-(+)-pentazocine from sigma1 receptor in guinea pig brain membranes incubated for 1 hr by liquid scintillation counting method. The format is cell membranes, Membrane. The method in brief: (§1)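 Radioligand binding at σ1 and σ2 receptors, with [3H]DTG as the σ2 radioligand. Ki given as mean ± SD of at least two experiments run in triplicate.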
(In general: Loss of bound radioactivity is the signal in a displacement assay; it reports binding, not function.)

Series [2] has as its target T1, Sigma intracellular receptor 2 (Homo sapiens, UniProt Q5BJF2). The series can be described thus: Displacement of [3H]-di-o-tolylguanidine from sigma2 receptor (unknown origin) incubated for 1 hr in presence of (+)SKF10047 by liquid scintillation counting method. Summed up: as §1
Series [3] deals with Caco-2. The series can be described thus: Cytotoxicity against human Caco2 cells assessed as reduction in cell viability after 24 hrs by MTT assay. The note with it: Caco-2, 24 h. The format is functional, cell-based. Summed up: (§2)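 MTT viability assay in Caco-2, MCF-7 and HFF-1 cells; top tested concentration 100 μM. IC50 given as mean ± SD of at least two experiments run in quadruplicate.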
On the technique in general: Tetrazolium dyes change colour on reduction, which living cells bring about.

The test system of series [4] is MCF7. Description: Cytotoxicity against human MCF7 cells assessed as restoration of cell viability loss at IC50 after 24 hrs in presence of AC927 by MTT assay. Format: functional, cell-based. Summed up:
(§3)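 MCF-7 cells given the test agent at its viability-reducing concentration together with 1 μM σ1 agonist (+)-pentazocine or 1 μM σ2 antagonist 1-phenethylpiperidine (AC927); viability read by MTT.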

For series [5], the system named is MCF7. The series can be described thus: Cytotoxicity against human MCF7 cells assessed as reduction in cell viability after 24 hrs by MTT assay. The format is functional, cell-based. The following applies: MCF7, 24 h. Summed up: as §2
Series [6] has as its system HFF-1. The series can be described thus: Cytotoxicity against human HFF1 cells assessed as reduction in cell viability at 100 uM after 24 hrs by MTT assay relative to control. Format: cell-based. The note with it: hff-1, 24 h.
Series [7] is described as follows: Drug metabolism in Tris-HCl buffer assessed as amount of nitrite released at 100 uM and 37 degree C after 30 mins in presence of nitrate reductase and NADPH by Griess reagent based spectrophotometric analysis. Format: physicochemical. The note with it: 0.5 h. Summed up:
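Test agents at 100 μM incubated in Tris-HCl buffer at 37 °C for 30 min; total nitrite measured with Griess reagent.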
On the technique in general: Nitrite, measured by Griess reagent, commonly stands in for NO production.

For series [8], the system named is HFF-1. Description: Cytotoxicity against human HFF1 cells assessed as reduction in cell viability after 24 hrs by MTT assay. The format is cell-based. The note with it: HFF-1, 24 h. The method in brief:
as §2

Series [9] concerns MCF7. Description: Cytotoxicity against human MCF7 cells assessed as restoration of cell viability loss at IC50 after 24 hrs in presence of PTZ by MTT assay. Format: functional, cell-based. Summed up:
as §3

Series [10] has as its system MCF7. Description: Cytotoxicity against human MCF7 cells assessed as reduction in cell viability at 100 uM after 24 hrs by MTT assay relative to control. Format: functional.
Series [11] deals with Caco-2. Description: Cytotoxicity against human Caco2 cells assessed as reduction in cell viability at 100 uM after 24 hrs by MTT assay relative to control. The format is functional.
Series [12] deals with T1, Sigma intracellular receptor 2. Description: Displacement of [3H]-di-o-tolylguanidine from sigma2 receptor (unknown origin) at 10 uM incubated for 1 hr in presence of (+)SKF10047 by liquid scintillation counting method relative to control.
Series [13] deals with Sigma non-opioid intracellular receptor 1 (Cavia porcellus) (UniProt Q60492). Description: Displacement of [3H]-(+)-pentazocine from sigma1 receptor in guinea pig brain membranes at 10 uM incubated for 1 hr by liquid scintillation counting method relative to control. The format is cell membranes. The note with it: Membrane.
Chain of Sigma non-opioid intracellular receptor 1 (Cavia porcellus) (Q60492 whole entry): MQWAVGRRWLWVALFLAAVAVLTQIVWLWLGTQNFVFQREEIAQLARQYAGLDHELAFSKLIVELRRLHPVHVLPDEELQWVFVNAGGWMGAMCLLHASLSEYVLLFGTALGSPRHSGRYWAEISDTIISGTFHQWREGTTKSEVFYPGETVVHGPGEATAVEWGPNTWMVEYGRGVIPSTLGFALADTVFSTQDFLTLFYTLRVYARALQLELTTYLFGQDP

Chain of Sigma non-opioid intracellular receptor 1 (Q60492 whole entry): as above
T1 sequence (Q5BJF2 whole entry): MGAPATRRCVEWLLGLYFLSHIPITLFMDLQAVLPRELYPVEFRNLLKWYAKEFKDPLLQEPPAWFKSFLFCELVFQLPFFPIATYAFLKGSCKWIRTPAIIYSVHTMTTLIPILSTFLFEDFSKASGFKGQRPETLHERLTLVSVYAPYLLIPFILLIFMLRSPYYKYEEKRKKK

For the molecule `O=C(NCCCN1CCC(Cc2ccccc2)CC1)c1ccc(CO[N+](=O)[O-])cc1`, the Ki is 145 nM in series [1] and 230 nM in series [2].
For `O=C(NCCCCN1CCC(Cc2ccccc2)CC1)c1ccc(CO[N+](=O)[O-])cc1`, the IC50 is 28 µM in the series on Caco-2 [3], 26 µM in the series on MCF7 [5] and greater than 100 µM with HFF-1 [8]. Moreover, the outcome with MCF7 [4] and in the series with MCF7 [9] was inactive. Further, the Ki in series [1] amounted to 250 nM; in [2], 89 nM. In the series on HFF-1 [6], the Activity is less than 50%. Moreover, in [7], the Drug metabolism came out at 13 µM.
Take `C[C@@H]1CCO[C@H]2Cn3cc(C(=O)NCc4ccc(F)cc4F)c(=O)c(O)c3C(=O)N12` [DOLUTEGRAVIR]: the Ki in series [2] was 18 nM.
Turning to `O=C(Cc1cccc(CO[N+](=O)[O-])c1)NC1CCN(Cc2ccccc2)CC1`, the IC50 with Caco-2 [3], in the series on MCF7 [5] and with HFF-1 [8] was greater than 100 µM throughout. The Ki in series [1] was 19 nM; in [2] it was 320 nM. Moreover, the Activity in the series on HFF-1 [6], with MCF7 [10] and with Caco-2 [11] was less than 50% throughout. Further, the Drug metabolism in [7] amounted to 1.3 µM.
With `O=C(NCCN1CCC(Cc2ccccc2)CC1)c1cccc(CO[N+](=O)[O-])c1`, the IC50 in the series with Caco-2 [3] is 59 µM; with MCF7 [5] it was 36 µM; in the series on HFF-1 [8], greater than 100 µM. In addition, the Ki was found to be 49 nM in series [1] and 330 nM in series [2]. Moreover, the Activity in the series on HFF-1 [6] is less than 50%. Besides, in series [7], the Drug metabolism is 13 µM.
For the molecule `O=C(NCCCCCN1CCC(Cc2ccccc2)CC1)c1ccc(CO[N+](=O)[O-])cc1`, the Ki was determined as 93 nM in series [1] and 70 nM in series [2].
The corresponding values for `O=C(NCCN1CCC(Cc2ccccc2)CC1)c1ccc(CO[N+](=O)[O-])cc1` are 89 nM and 2670 nM.
On to `COc1cccc2c1C(=O)c1c(O)c3c(c(O)c1C2=O)C[C@@](O)(C(=O)CO)C[C@@H]3O[C@H]1C[C@H](N)[C@H](O)[C@H](C)O1` [DOXORUBICIN], for which the IC50 in the series on Caco-2 [3] is 21 µM; in the series with HFF-1 [8], greater than 100 µM. Also, in the series with HFF-1 [6], the Activity is less than 50%.
Regarding `O=C(O)c1ccc(CO)cc1`, the Ki in series [1] and in [2] was greater than 10000 nM in each case. For the same molecule, the IC50 with MCF7 [5] was greater than 100 µM. The Activity with MCF7 [10] is reported as less than 50%. The inhibition in series [12] and in series [13] was less than 50% throughout.
As to `O=C(NC1CCN(Cc2ccccc2)CC1)c1ccc(CO[N+](=O)[O-])cc1`, the IC50 in the series with Caco-2 [3], with MCF7 [5] and in the series on HFF-1 [8] was greater than 100 µM each time. Further, the Ki is 22 nM in series [1] and 270 nM in series [2]. Moreover, the Activity in the series on HFF-1 [6], in the series on MCF7 [10] and with Caco-2 [11] was less than 50% each time. Besides, the Drug metabolism in [7] was 6.3 µM.
On to `O=C(NCCCCN1CCC(Cc2ccccc2)CC1)c1ccc(CO)cc1`, for which the Ki worked out at 711 nM in series [1] and 2600 nM in series [2]. Moreover, the IC50 in the series with MCF7 [5] is greater than 100 µM. The Activity in the series on MCF7 [10] was less than 50%.
On to `O=C(NCCCCCN1CCC(Cc2ccccc2)CC1)c1cccc(CO[N+](=O)[O-])c1`, for which the Ki stood at 50 nM in series [1] and 142 nM in series [2].
For the molecule `Cc1ccc(C(=O)O)cc1` [4-METHYLBENZOIC ACID], the Ki in series [1] and in series [2] was greater than 10000 nM each time. The IC50 with MCF7 [5] was greater than 100 µM. Besides, the Activity with MCF7 [10] was less than 50%. In addition, the inhibition in series [12] and in series [13] was less than 50% throughout.
Turning to `O=C(O)c1ccc(CO[N+](=O)[O-])cc1`, the inhibition constant Ki in series [1] and in series [2] was greater than 10000 nM in each case. Besides, in the series on MCF7 [5], the IC50 is greater than 100 µM. Further, the Activity in the series on MCF7 [10] is less than 50%. For the same molecule, the inhibition in [12] and in [13] was less than 50% throughout.
Consider `Cc1ccc(C(=O)NCCCCN2CCC(Cc3ccccc3)CC2)cc1`, for which the Ki came to 62 nM in series [1] and 127 nM in series [2]. In addition, the IC50 in the series with MCF7 [5] is 87 µM. For the same molecule, the Activity in the series with MCF7 [10] is recorded as less than 50%.
Take `O=C(NCCCN1CCC(Cc2ccccc2)CC1)c1cccc(CO[N+](=O)[O-])c1`: the Ki was found to be 64 nM in series [1] and 93 nM in [2].
On the same counts, the results for `O=C(NC1CCN(Cc2ccccc2)CC1)c1cccc(CO[N+](=O)[O-])c1` are 24 nM and 19 nM.
For `O=C(NCCCCN1CCC(Cc2ccccc2)CC1)c1cccc(CO[N+](=O)[O-])c1`, the Ki stood at 148 nM in series [1] and 75 nM in series [2].
On the same counts, the results for `O=C(Cc1ccc(CO[N+](=O)[O-])cc1)NC1CCN(Cc2ccccc2)CC1` are 170 nM and 2510 nM.
